Results published in ChEMBL document CHEMBL1128374, “Preparation and in vitro activities of ethers of [D-serine]8-cyclosporin” (J Med Chem, 1995).
Values after ≈ are worked out from the molar mass of the structure shown.

Columns and labels:
Type in all cases: functional
Mus musculus [1] = organism: Mus musculus; assay: In vitro efficacy to suppress lymphocyte proliferation as measured by the incorporation of a labeled precursor ([3H]- thymidine) into DNA in Mixed Lymphocyte reaction (MLR).
Summary of the method: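 Cells from spleens of female CBA mice aged 8–10 weeks (ca. 5 x 10^5). Compounds made up at 20 mg/mL in 9:1 (v/v) ethanol/Tween 80, then diluted in saline before adding to medium. Four concentrations per compound across 1.8–1000 ng/mL, in triplicate cultures. IC50 is the calculated concentration giving 50% inhibition of proliferation. Cyclosporin A run in parallel as control.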

Mus musculus [2] = organism: Mus musculus; assay: In vitro inhibition of interleukin-2 (IL-2) production induced by stimulating lymphocytes derived from mouse spleens with the […]; details: Spleen
Summary of the method: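 Compounds added with concanavalin A to the primary culture; supernatants collected at 48 h. IL-2 content measured by growth of IL-2-dependent CTLL cells, read as tritiated thymidine incorporation after 48 h. IC50 determined, with cyclosporin A run in parallel.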

Mus musculus [3] = organism: Mus musculus; assay: In vitro efficacy on humoral immune response by Mishell-Dutton assay (MD).
Summary of the method: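 Spleen lymphocytes from female OF1 mice (ca. 10 x 10^6) cultured 3 days with sheep erythrocytes (ca. 30 x 10^6) and test compound. Cells then plated on agar with fresh erythrocytes; plaques form by complement lysis. Read-out is the count of antibody-producing plaque-forming cells. Cyclosporin A run in parallel.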

| SMILES | IC50 (Mus musculus [2]) [µg/mL] | IC50 (Mus musculus [3]) [µg/mL] | IC50 (Mus musculus [1]) [µg/mL] |
| --- | --- | --- | --- |
| C/C=C/C[C@@H](C)[C@@H](O)[C@H]1C(=O)N[C@@H](CC)C(=O)N(C)CC(=O)N(C)[C@@H](CC(C)C)C(=O)N[C@@H](C(C)C)C(=O)N(C)[C@@H](CC(C)C)C(=O)N[C@@H](C)C(=O)N2CC(=O)OC[C@@H]2C(=O)N(C)[C@@H](CC(C)C)C(=O)N(C)[C@@H](CC(C)C)C(=O)N(C)[C@@H](C(C)C)C(=O)N1C | 0.024 (≈ 0.0191 µM) |  | 0.167 (≈ 0.133 µM) |
| C/C=C/C[C@@H](C)[C@@H](O)[C@H]1C(=O)N[C@@H](CC)C(=O)N(C)CC(=O)N(C)[C@@H](CC(C)C)C(=O)N[C@@H](C(C)C)C(=O)N(C)[C@@H](CC(C)C)C(=O)N[C@@H](C)C(=O)N[C@H](COC/C=C/CO)C(=O)N(C)[C@@H](CC(C)C)C(=O)N(C)[C@@H](CC(C)C)C(=O)N(C)[C@@H](C(C)C)C(=O)N1C |  | 0.036 (≈ 0.0279 µM) | 0.07 (≈ 0.0543 µM) |
| C/C=C/C[C@@H](C)[C@@H](O)[C@H]1C(=O)N[C@@H](CC)C(=O)N(C)CC(=O)N(C)[C@@H](CC(C)C)C(=O)N[C@@H](C(C)C)C(=O)N(C)[C@@H](CC(C)C)C(=O)N[C@@H](C)C(=O)N[C@H](COCC(=O)OC(C)C)C(=O)N(C)[C@@H](CC(C)C)C(=O)N(C)[C@@H](CC(C)C)C(=O)N(C)[C@@H](C(C)C)C(=O)N1C |  | 0.725 (≈ 0.55 µM) | 0.1 (≈ 0.0758 µM) |
| C/C=C/C[C@@H](C)[C@@H](O)[C@H]1C(=O)N[C@@H](CC)C(=O)N(C)CC(=O)N(C)[C@@H](CC(C)C)C(=O)N[C@@H](C(C)C)C(=O)N(C)[C@@H](CC(C)C)C(=O)N[C@@H](C)C(=O)N[C@H](COCCOCC(=O)OC(C)C)C(=O)N(C)[C@@H](CC(C)C)C(=O)N(C)[C@@H](CC(C)C)C(=O)N(C)[C@@H](C(C)C)C(=O)N1C |  | 0.078 (≈ 0.0572 µM) | 0.05 (≈ 0.0367 µM) |
| C/C=C/C[C@@H](C)[C@@H](O)[C@H]1C(=O)N[C@@H](CC)C(=O)N(C)CC(=O)N(C)[C@@H](CC(C)C)C(=O)N[C@@H](C(C)C)C(=O)N(C)[C@@H](CC(C)C)C(=O)N[C@@H](C)C(=O)N[C@H](COCCC2OCCCO2)C(=O)N(C)[C@@H](CC(C)C)C(=O)N(C)[C@@H](CC(C)C)C(=O)N(C)[C@@H](C(C)C)C(=O)N1C |  | 0.21 (≈ 0.158 µM) | 0.12 (≈ 0.09 µM) |
| C/C=C/C[C@@H](C)[C@@H](O)[C@H]1C(=O)N[C@@H](CC)C(=O)N(C)CC(=O)N(C)[C@@H](CC(C)C)C(=O)N[C@@H](C(C)C)C(=O)N(C)[C@@H](CC(C)C)C(=O)N[C@@H](C)C(=O)N[C@H](COCCOCCOCCO)C(=O)N(C)[C@@H](CC(C)C)C(=O)N(C)[C@@H](CC(C)C)C(=O)N(C)[C@@H](C(C)C)C(=O)N1C |  | 0.1 (≈ 0.074 µM) | 0.47 (≈ 0.348 µM) |

The next lines start with results.

| IC50 (Mus musculus [2]) [µg/mL] | IC50 (Mus musculus [3]) [µg/mL] | SMILES | IC50 (Mus musculus [1]) [µg/mL] |
| --- | --- | --- | --- |
|  | 0.023 (≈ 0.0183 µM) | C/C=C/C[C@@H](C)[C@@H](O)[C@H]1C(=O)N[C@@H](CC)C(=O)N(C)CC(=O)N(C)[C@@H](CC(C)C)C(=O)N[C@@H](C(C)C)C(=O)N(C)[C@@H](CC(C)C)C(=O)N[C@@H](C)C(=O)N[C@H](COCC#N)C(=O)N(C)[C@@H](CC(C)C)C(=O)N(C)[C@@H](CC(C)C)C(=O)N(C)[C@@H](C(C)C)C(=O)N1C | 0.01 (≈ 0.00795 µM) |
|  | 0.078 (≈ 0.0604 µM) | C/C=C/C[C@@H](C)[C@@H](O)[C@H]1C(=O)N[C@@H](CC)C(=O)N(C)CC(=O)N(C)[C@@H](CC(C)C)C(=O)N[C@@H](C(C)C)C(=O)N(C)[C@@H](CC(C)C)C(=O)N[C@@H](C)C(=O)N[C@H](COCC(C)(C)O)C(=O)N(C)[C@@H](CC(C)C)C(=O)N(C)[C@@H](CC(C)C)C(=O)N(C)[C@@H](C(C)C)C(=O)N1C | 0.05 (≈ 0.0387 µM) |
|  | 0.065 (≈ 0.0504 µM) | C/C=C/C[C@@H](C)[C@@H](O)[C@H]1C(=O)N[C@@H](CC)C(=O)N(C)CC(=O)N(C)[C@@H](CC(C)C)C(=O)N[C@@H](C(C)C)C(=O)N(C)[C@@H](CC(C)C)C(=O)N[C@@H](C)C(=O)N[C@H](COCC(=O)OC)C(=O)N(C)[C@@H](CC(C)C)C(=O)N(C)[C@@H](CC(C)C)C(=O)N(C)[C@@H](C(C)C)C(=O)N1C | 0.044 (≈ 0.0341 µM) |
|  | 0.09 (≈ 0.0697 µM) | C/C=C/C[C@@H](C)[C@@H](O)[C@H]1C(=O)N[C@@H](CC)C(=O)N(C)CC(=O)N(C)[C@@H](CC(C)C)C(=O)N[C@@H](C(C)C)C(=O)N(C)[C@@H](CC(C)C)C(=O)N[C@@H](C)C(=O)N[C@H](COCCCCO)C(=O)N(C)[C@@H](CC(C)C)C(=O)N(C)[C@@H](CC(C)C)C(=O)N(C)[C@@H](C(C)C)C(=O)N1C | 0.094 (≈ 0.0728 µM) |
|  | 0.24 (≈ 0.178 µM) | C/C=C/C[C@@H](C)[C@@H](O)[C@H]1C(=O)N[C@@H](CC)C(=O)N(C)CC(=O)N(C)[C@@H](CC(C)C)C(=O)N[C@@H](C(C)C)C(=O)N(C)[C@@H](CC(C)C)C(=O)N[C@@H](C)C(=O)N[C@H](COC/C=C/CBr)C(=O)N(C)[C@@H](CC(C)C)C(=O)N(C)[C@@H](CC(C)C)C(=O)N(C)[C@@H](C(C)C)C(=O)N1C | 0.09 (≈ 0.0666 µM) |
